Results from ChEMBL document CHEMBL1123658, “1-(2-pyridinyl)piperazine derivatives with antianaphylactic, antibronchospastic, and mast cell stabilizing activities” (J Med Chem, 1987).

What was measured:
[1] = In vivo toxic effect was determined in mouse after intraperitoneal administration with 10% aqueous acacia gum; value ranges from 0.50-0.84; assay type: toxicity, organism-based; settings: ip
Method in brief: (§1)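 Female albino mice (20-30 g), 10 animals per dose, dosed intraperitoneally with compound in solution or suspension; compounds tested as salts unless noted. Mortality was recorded over 7 days.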

Rattus norvegicus [2] = assay: Rat PCA Test(50% inhibition of spot areas)in the female albino rats after (ip) administration in 10% aqueous acacia gum; value ranges from 14-22; assay type: functional; settings: read-out: ID50 (the source's name)
Method in brief: (§2)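 Female albino rats (200–250 g) received intradermal ventral injections of rat anti-egg-albumin antiserum; donors were raised with egg albumin im plus H. pertussis ip, and serum was taken at 12 days. 24 h later, compound was given ip in 10% acacia gum (10 mL/kg), 10 rats/group. Challenge 30 min later was iv 0.3% egg albumin plus 1% Evans blue. Blued areas were measured 30 min after challenge.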

Rattus norvegicus [3] = assay: Inhibition of mast cell degranulation was assessed in female albino rats at a dose of 42 umol/kg iv; assay type: functional
Rattus norvegicus [4] = assay: Rat PCA Test(50% inhibition of spot areas)in the female albino rats after (ip) administration in 10% aqueous acacia gum; value ranges from 34-42; assay type: functional; settings: read-out: ID50 (the source's name); method in brief: as §2
[5] = In vivo toxic effect was determined in mouse after intraperitoneal administration with 10% aqueous acacia gum; value ranges from 0.61-0.99; assay type: toxicity, organism-based; settings: ip; method in brief: as §1
[6] = In vivo toxic effect was determined in mouse after oral administration with 10% aqueous acacia gum; value ranges from 0.77-1.28; assay type: toxicity, organism-based
Method in brief: (§3)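 Female albino mice, 20-30 g. Compound given orally as solution or suspension in 10% aqueous acacia gum, 10 animals per dose. Deaths recorded over 7 days.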

Rattus norvegicus [7] = assay: Inhibition of mast cell degranulation was assessed in female albino rats at a dose of 26 umol/kg iv; assay type: functional
Cavia porcellus = assay: Antibronchospatic activity determined by histamine stimulated bronchospasm inhibition in guinea pigs after(i.v.) administration; assay type: functional, Bronchiole
Method in brief: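 Guinea pigs, Konzett–Rössler preparation. Bronchospasm was induced with histamine. Compound was given iv (1 mL/kg) 1 min before the agonist, dissolved in saline or saline with slight excess HCl or CH3SO3H (pH 3.5–4). Three doses were tested in duplicate, chosen to give 20–90% inhibition. ID75 was read graphically from log dose–response curves.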

[8] = In vivo toxic effect was determined in mouse after intraperitoneal administration with 10% aqueous acacia gum; value ranges from 0.27-0.50; assay type: toxicity, organism-based; settings: ip; method in brief: as §1
[9] = In vivo toxic effect was determined in mouse after oral administration with 10% aqueous acacia gum; value ranges from 0.53-0.84; assay type: toxicity, organism-based
Rattus norvegicus [10] = assay: Rat PCA Test(50% inhibition of spot areas)in the female albino rats after (ip) administration in 10% aqueous acacia gum;Value ranges from(44-250); assay type: functional; settings: read-out: ID50 (the source's name)
Method in brief: (§4)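 Antiserum came from female rats given 1% egg albumin in 0.9% NaCl intramuscularly plus Haemophilus pertussis vaccine (2 × 10^10 organisms) intraperitoneally, and was collected 12 days later. Recipient rats (200-250 g) got it intradermally at a ventral site. After 24 h, groups of 10 received vehicle or compound ip. At 30 min they were challenged iv with 0.3% egg albumin plus 1% Evans blue. Blued skin areas were measured 30 min later.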

[11] = In vivo toxicity in mouse after oral administration with 10% aqueous acacia gum; assay type: organism-based; method in brief: as §3
Mus musculus = assay: In vivo toxic effect was determined in mouse after intraperitoneal administration with 10% aqueous acacia gum; NA means poorly absorbed; assay type: toxicity, organism-based; settings: ip; method in brief: as §1
Rattus norvegicus [12] = assay: Rat PCA Test(50% inhibition of spot areas)in the female albino rats after oral administration in 10% aqueous acacia gum; assay type: functional; settings: read-out: ID50 (the source's name)
Method in brief: (§5)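 Female rats (200-250 g) were passively sensitized by ventral intradermal anti-egg-albumin antiserum. This was raised in rats by intramuscular 1% egg albumin plus ip H. pertussis vaccine, with serum taken at 12 days. After 24 h, groups of 10 were dosed orally with compound or vehicle (10 mL/kg). At 60 min, iv challenge used 0.3% egg albumin with 1% Evans blue. Blued areas were measured after 30 min.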

Rattus norvegicus [13] = assay: Rat PCA Test(50% inhibition of spot areas)in the female albino rats after (ip) administration in 10% aqueous acacia gum; value ranges from 66-231; assay type: functional; settings: read-out: ID50 (the source's name); method in brief: as §2
[14] = In vivo toxic effect was determined in mouse after intraperitoneal administration with 10% aqueous acacia gum; value ranges from 0.89-1.63; assay type: toxicity, organism-based; settings: ip; method in brief: as §1
[15] = In vivo toxic effect was determined in mouse after oral administration with 10% aqueous acacia gum; value ranges from 1.19-2.07; assay type: toxicity, organism-based; method in brief: as §3
[16] = In vivo toxic effect was determined in mouse after intraperitoneal administration with 10% aqueous acacia gum; value ranges from 1.02-1.35; assay type: toxicity, organism-based; settings: ip; method in brief: as §1
[17] = In vivo toxic effect was determined in mouse after oral administration with 10% aqueous acacia gum;Value ranges from(5.68-7.37); assay type: toxicity, organism-based; method in brief: as §3
Rattus norvegicus [18] = assay: Rat PCA Test(50% inhibition of spot areas)in the female albino rats after (ip) administration in 10% aqueous acacia gum; assay type: functional; settings: read-out: ID50 (the source's name); method in brief: as §2
Rattus norvegicus [19] = assay: Rat PCA Test(50% inhibition of spot areas)in the female albino rats after (ip) administration in 10% aqueous acacia gum; value ranges from 96-124; assay type: functional; settings: read-out: ID50 (the source's name); method in brief: as §4
Rattus norvegicus [20] = assay: Inhibition of mast cell degranulation was assessed in female albino rats at a dose of 43 umol/kg iv; assay type: functional
[21] = In vivo toxic effect was determined in mouse after intraperitoneal administration with 10% aqueous acacia gum; value ranges from 0.88-1.56; assay type: toxicity, organism-based; settings: ip; method in brief: as §1
Rattus norvegicus [22] = assay: Rat PCA Test(50% inhibition of spot areas)in the female albino rats after (ip) administration in 10% aqueous acacia gum; value ranges from 213-612; assay type: functional; settings: read-out: ID50 (the source's name); method in brief: as §2
Rattus norvegicus [23] = assay: Inhibition of mast cell degranulation was assessed in female albino rats at a dose of 22 umol/kg iv; assay type: functional
[24] = In vivo toxic effect was determined in mouse after intraperitoneal administration with 10% aqueous acacia gum; value ranges from 0.53-0.97; assay type: toxicity, organism-based; settings: ip; method in brief: as §1
Rattus norvegicus [25] = assay: Rat PCA Test(50% inhibition of spot areas)in the female albino rats after (ip) administration in 10% aqueous acacia gum; value ranges from 23-40; assay type: functional; settings: read-out: ID50 (the source's name); method in brief: as §2
[26] = In vivo toxic effect was determined in mouse after oral administration with 10% aqueous acacia gum; value ranges from 0.66-1.27; assay type: toxicity, organism-based
Rattus norvegicus [27] = assay: Rat PCA Test(50% inhibition of spot areas)in the female albino rats after oral administration in 10% aqueous acacia gum; value ranges from 88-129; assay type: functional; settings: read-out: ID50 (the source's name); method in brief: as §5
[28] = In vivo toxic effect was determined in mouse after intraperitoneal administration with 10% aqueous acacia gum; value ranges from 0.30-0.61; assay type: toxicity, organism-based; settings: ip; method in brief: as §1
Rattus norvegicus [29] = assay: Rat PCA Test(50% inhibition of spot areas)in the female albino rats after oral administration in 10% aqueous acacia gum; value ranges from 99-191; assay type: functional; settings: read-out: ID50 (the source's name); method in brief: as §5
Rattus norvegicus [30] = assay: Rat PCA Test(50% inhibition of spot areas)in the female albino rats after (ip) administration in 10% aqueous acacia gum; value ranges from 42-79; assay type: functional; settings: read-out: ID50 (the source's name); method in brief: as §2
Rattus norvegicus [31] = assay: Inhibition of mast cell degranulation was assessed in female albino rats at a dose of 23 umol/kg iv; assay type: functional
[32] = In vivo toxic effect was determined in mouse after oral administration with 10% aqueous acacia gum; value ranges from 1.75-2.99; assay type: toxicity, organism-based; method in brief: as §3

Cc1cc(C)c(C)c(NC(=O)CCN2CCN(c3ccccn3)CC2)c1C.Cl.Cl
LD50 [1]: 570 µmol/kg
ED50 (Rattus norvegicus [2]): 18 µmol/kg
inhibition in vivo at 42 µmol/kg (Rattus norvegicus [3]): 2%

CCOc1ccc(NC(=O)CCN2CCN(c3ccccn3)CC2)cc1.Cl.Cl
ED50 (Rattus norvegicus [4]): 37 µmol/kg
LD50 [5]: 690 µmol/kg
LD50 [6]: 920 µmol/kg
inhibition in vivo at 26 µmol/kg (Rattus norvegicus [7]): 0%
ID75 (Cavia porcellus): 0.14 µM/kg

COc1cccc(N2CCN(CCC(=O)Nc3ccccc3N)CC2)n1.Cl.Cl
LD50 [8]: 370 µmol/kg
LD50 [9]: 670 µmol/kg
ID75 (Cavia porcellus): 108 µM/kg

Cl.Cl.NC(=O)c1ccc(NC(=O)CCN2CCN(c3ccccn3)CC2)cc1
ED50 (Rattus norvegicus [10]): 124 µmol/kg
LD50 [11]: > 6400 µmol/kg
LD50 (Mus musculus): Not Active
ED50 (Rattus norvegicus [12]): > 212 µmol/kg
ID75 (Cavia porcellus): 0.3 µM/kg

CCC(=O)Nc1ccc(NC(=O)CCN2CCN(c3ccccn3)CC2)cc1.Cl.Cl
ED50 (Rattus norvegicus [13]): 147 µmol/kg
LD50 [14]: 1050 µmol/kg
LD50 [15]: 1530 µmol/kg
ID75 (Cavia porcellus): 0.23 µM/kg

COc1cccc(NC(=O)CCN2CCN(c3ccccn3)CC2)c1.Cl.Cl
LD50 [16]: 1180 µmol/kg
LD50 [17]: 7100 µmol/kg
ED50 (Rattus norvegicus [18]): > 118 µmol/kg
ID75 (Cavia porcellus): 0.56 µM/kg

CNC(=O)Nc1ccc(NC(=O)CCN2CCN(c3ccccn3)CC2)cc1.Cl.Cl
LD50 [11]: > 6500 µmol/kg
ED50 (Rattus norvegicus [12]): > 220 µmol/kg
ED50 (Rattus norvegicus [19]): 109 µmol/kg
inhibition in vivo at 43 µmol/kg (Rattus norvegicus [20]): 0%
ID75 (Cavia porcellus): 0.29 µM/kg

C=CCOC(=O)CCN1CCN(c2ccccn2)CC1.Cl.Cl
LD50 [21]: 1030 µmol/kg
LD50 [11]: > 8610 µmol/kg
ED50 (Rattus norvegicus [22]): 330 µmol/kg
ED50 (Rattus norvegicus [12]): 11.5 µmol/kg

CCOC(=O)c1ccc(NC(=O)CCN2CCN(c3ccccn3)CC2)cc1.Cl.Cl
inhibition in vivo at 22 µmol/kg (Rattus norvegicus [23]): 83%
LD50 [24]: 660 µmol/kg
ED50 (Rattus norvegicus [25]): 30 µmol/kg
LD50 [26]: 920 µmol/kg
ED50 (Rattus norvegicus [27]): 107 µmol/kg
ID75 (Cavia porcellus): 0.17 µM/kg

Cl.Cl.O=C(CCN1CCN(c2ccccn2)CC1)Nc1cccc([N+](=O)[O-])c1
LD50 [28]: 420 µmol/kg
ED50 (Rattus norvegicus [29]): 137 µmol/kg
ED50 (Rattus norvegicus [30]): 58 µmol/kg
inhibition in vivo at 23 µmol/kg (Rattus norvegicus [31]): 87%
ID75 (Cavia porcellus): 0.37 µM/kg
LD50 [32]: 2070 µmol/kg
